Assay outcomes as filed in PubChem BioAssay.
Rows were chosen to be rich in hits. Some 1.5% of all compounds tested hit in one or more screens of this group.
m5-HT2A agonist – activates the mouse 5-HT2A serotonin receptor; CHO-K1 mHTR2A beta-arrestin complementation, luminescence; percent of 30 µM serotonin response; activation, % at 7.6 µM; AID 624169; 0.66% of 360,000 active; P35363;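 active means activation above a run cutoff, the mean activation of all tested compounds plus 3 SD, cut at about 14% in these data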
NTR1 ag – NTR1 (human) agonism | P30989 | NTR1-U2OS beta-arrestin-GFP spot imaging, agonist mode | activation, % at 20 µM | 0.17% of 330,000 active;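 active means activation at or above 40% of the spot to cytoplasm intensity ratio, with at least 20 cells analyzed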
Target sequence (P30989 whole entry, looked up): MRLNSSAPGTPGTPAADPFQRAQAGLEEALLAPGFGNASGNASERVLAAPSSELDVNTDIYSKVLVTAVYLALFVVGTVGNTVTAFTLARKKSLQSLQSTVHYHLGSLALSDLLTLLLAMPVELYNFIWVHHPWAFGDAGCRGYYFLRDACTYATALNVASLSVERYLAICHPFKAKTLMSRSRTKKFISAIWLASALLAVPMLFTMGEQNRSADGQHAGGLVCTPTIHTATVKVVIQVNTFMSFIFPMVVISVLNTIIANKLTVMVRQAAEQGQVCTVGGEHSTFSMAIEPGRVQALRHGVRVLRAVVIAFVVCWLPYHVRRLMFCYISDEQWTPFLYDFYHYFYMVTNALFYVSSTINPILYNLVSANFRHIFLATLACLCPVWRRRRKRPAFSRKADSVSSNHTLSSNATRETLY
CCR6 antagonist – blocks CCL20-driven beta-arrestin recruitment at human CCR6; P51684; CHO-K1 CCR6 PathHunter beta-arrestin, luminescence, CCL20-stimulated; inhibition, % at 20 µM; 0.49% of 340,000 active;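 active means compounds whose inhibition of the agonist-driven luminescence signal at 20 µM reaches about 50%, limit read from the data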;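 further: cells stimulated with CCL20 at 14 nM final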
CXCR6 inh – inhibitors of human CXCR6 receptor; O00574; CHO-K1 PathHunter CXCR6 beta-arrestin, luminescence; inhibition, % at 20 µM; 0.36% of 360,000 active; AID 602244; in the data active means inhibition above about 34%, passing the limit was not always enough;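 further: antagonist mode with CXCL16 agonist at 10 nM final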
APJ ag – agonists of human APJ apelin receptor. P35414. activation, % at 20 µM. 0.11% of 330,000 active. CHO-K1 APJ PathHunter beta-arrestin, luminescence; 0% DMSO wells, 100% apelin. AID 2520;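 active means activation more than six SD over the plate average, tested at 20 µM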
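Incubation: overnight seeding, 90 min compound at 25 °C, 1 h detection; test system: PathHunter CHO-K1 APJ (AGTRL-1) beta-arrestin reporter cells; amount: 1000 cells/well; doses: one dose, 20 µM compound, 1% DMSO; measured by: beta-gal luminescence; measure: agonist-driven arrestin binding to APJ; benchmarks: negative DMSO alone, positive Apelin-13 at 10 nM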
APJ antag – blocks the human apelin receptor APJ. P35414. CHO-K1 APJ beta-arrestin complementation, luminescence. inhibition, % at 20 µM. 0.32% of 330,000 active. AID 2521;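 active means inhibition above about 40% at 20 µM, limit read from the data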;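 further: cells challenged with 10 nM apelin-13 agonist together with compound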
Large screens that a line does not name were inactive; ! = a repeat was not active.

CC(=O)Nc1ccc(NCC(=O)c2ccccc2)cc1	CXCR6 inh 51.2
Oc1c(Br)cc(Br)cc1C=Nc1ccc2[nH]ncc2c1	APJ ag 14.3
O=C(/C=C/c1cccnc1)/C=C/c1cccnc1	CCR6 antagonist 59.5 (no result: NTR1 ag, APJ ag, APJ antag)
COc1ccc(CNC(=O)CCCC(=O)Nc2cccc(Br)c2)cc1	none
COC(=O)C1=C(C)N(Cc2ccc(C)cc2)C(=O)/C1=C\c1ccc(O)c(OC)c1	CXCR6 inh 36.3
CN1CCN(c2c(/C=N/O)c3ccccc3n2C)CC1	none
COc1ccccc1C(=O)NCCC(=O)NCC(C)(C)N1CCOCC1	m5-HT2A agonist 17.4
Cc1cc(NC(=O)CSc2nc3sc(C)c(C)c3c(=O)n2C2CCCC2)no1	m5-HT2A agonist 16.9
Nc1cc(=O)[nH]c(SCC(=O)Nc2cc(Cl)cc(Cl)c2)n1	none
O=C(CCCc1ccccn1)c1ccc(-c2ccccc2)cc1	none (no result: NTR1 ag, APJ ag, APJ antag)
CC(=O)c1ccc(Nc2ccc([N+](=O)[O-])c3nonc23)cc1	none
COc1ccc(CC(=O)Nc2nc3ccccc3[nH]2)cc1	none
Cc1ccc(NC(=O)CC2SC(=Nc3ccc(O)cc3)NC2=O)cc1 (centres undefined)	none
Oc1ccc(/C=N/Nc2ccnc3cc(Cl)ccc23)c(O)c1O	none
O=C(O)c1cc(N=Nc2c(O)ccc3ccccc23)cc(C(=O)O)c1	CCR6 antagonist 57.4 (no result: NTR1 ag, APJ ag, APJ antag)
CCn1cc(C(=O)NCCC(=O)NC(C)C)c(=O)c2cc3c(cc21)OCO3	none
COc1ccccc1/C=C/c1ccc2cccc(O)c2n1	CCR6 antagonist 63.3
C=CCOc1ccccc1C(=O)/C=C1/C(=O)Nc2ccccc21	NTR1 ag 50.4
NC(=S)Nc1ncc(C(F)(F)F)cc1Cl	none
CCN(CC)c1ccc2c(c1)oc(=O)c1c(Cl)cc(=O)oc12	CXCR6 inh 60.2
CCOC(=O)C1=C(C)N=c2s/c(=C\c3ccc(OCC(=O)O)cc3)c(=O)n2C1c1ccccc1 (centres undefined)	none
Cc1cccc(-n2ccc(=O)c(C(=O)Nc3ccc(S(=O)(=O)Nc4nccc(C)n4)cc3)n2)c1	none
O=C(CSc1nc(-c2ccco2)cc(C(F)(F)F)n1)NCCCn1ccnc1	CXCR6 inh 48.3
NC(=O)c1ccccc1OCC(=O)c1ccc(Cl)cc1	none
CS(=O)(=O)N(CC(=O)N1CCCC1)c1ccc(Cl)cc1	none
COc1cc([N+](=O)[O-])cc(/C=N/NC(=O)C(C)Nc2cccc3ccccc23)c1O (centres undefined)	CXCR6 inh 56.4
CC1(/[N+]([O-])=C/c2ccc(Cl)cc2Cl)CCCCC1=O (centres undefined)	none
CC(CN1CCCCCC1)C(=O)NN (centres undefined)	none
CNC(=S)N(Cc1ccc(Cl)cc1)Cc1cccs1	none
CCNc1ccc(C(=O)OCC)cc1NC(=O)c1cccc(N(C)C)c1	none
Cc1nc2scc(-c3ccccc3)c2c(=O)n1N=C1C=CC(=O)C=C1	CCR6 antagonist 99.2 (no result: m5-HT2A agonist, CXCR6 inh)
Cc1nc(N2CCOCC2)nc2c1CCC2	none
COc1cc(/C=C2/C(=O)NN(c3cccc(F)c3)C2=O)ccc1OC(=O)c1ccco1	CXCR6 inh 40.3
N#Cc1c(C(F)(F)F)cc(-c2cccs2)nc1SCc1cccnc1	m5-HT2A agonist 17.3
CCn1c(SCC(=O)N/N=C/c2ccc(C)o2)nnc1-c1ccccc1	none
COc1cc(/C=C2/C(=O)NN(c3ccc(Cl)cc3)C2=O)ccc1OC(=O)c1ccco1	CCR6 antagonist 72.4, CXCR6 inh 50.4
Cc1ccc(C(=O)CNc2ccc(Cl)cc2)cc1	CCR6 antagonist 71.1, CXCR6 inh 52.7, APJ antag 101.9
N#CC1c2ccccc2C=CN1C(=O)c1ccccc1 (centres undefined)	none
O=c1oc2ccccc2c(Cl)c1CN1CCCCC1	CCR6 antagonist 92.3, CXCR6 inh 96.5, APJ antag 86.5
COc1ccc(NC(=S)NC(NC(=O)c2ccc(Cl)cc2Cl)C(Cl)(Cl)Cl)c([N+](=O)[O-])c1 (centres undefined)	CXCR6 inh 33.3
COc1ccccc1NS(=O)(=O)c1cc([N+](=O)[O-])ccc1N/N=C/c1sc(N2CCOCC2)nc1-c1ccccc1	CCR6 antagonist 62.5, CXCR6 inh 43.8 (no result: NTR1 ag, APJ ag, APJ antag)
Cc1cccc2c(N=Nc3ccc(S(=O)(=O)Nc4cccc(Cl)c4)cc3[N+](=O)[O-])c(O)[nH]c12	CCR6 antagonist 58.1
O=C(/C=C/c1ccccc1)NNc1ccc(Cl)cc1	APJ antag 61.9
Cn1c(=O)[nH]c(=O)c2c1nc(N1CCNCC1)n2Cc1ccccc1	none
COc1cc(/C=C2\SC(=O)N(CC(=O)Nc3ccccc3F)C2=O)cc(Cl)c1O	none
COc1ccc(N/N=C(/N=Nc2nc(C)cc(=O)[nH]2)c2ccccc2)cc1	CXCR6 inh 33.0
O=C(NC(=S)NNC(=O)c1ccccc1O)c1cccs1	none
CCC(=O)c1ccc(OCC(=O)Nc2nc(-c3cccnc3)cs2)cc1	none
COc1ccc(NC(=S)NC(NC(=O)c2ccccc2Cl)C(Cl)(Cl)Cl)c([N+](=O)[O-])c1 (centres undefined)	CCR6 antagonist 56.1
O=C(O[C@H]1[C@H](Oc2ccccc2COC(=O)C2(O)C=CCCC2=O)O[C@H](CO)[C@@H](O)[C@@H]1O)c1ccccc1 (some centres undefined)	none (no result: m5-HT2A agonist, CCR6 antagonist, CXCR6 inh)
O=C(O)CCN1C(=O)/C(=C\c2ccc(-c3nc4ccccc4s3)o2)SC1=S	CCR6 antagonist 53.4
CCOC(=O)Cn1c(=NC(=O)c2ccc([N+](=O)[O-])s2)sc2ccccc21	CCR6 antagonist 54.1
Cc1cn(-c2cc(C(=O)Nc3ccc(C)c(NC(=O)C(=O)c4c[nH]c5ccccc45)c3)cc(C(F)(F)F)c2)cn1	m5-HT2A agonist 16.5!
CCOc1ccc(NCC(=O)c2ccc(C)cc2)cc1	CCR6 antagonist 67.5, CXCR6 inh 51.1
C[C@@H]1CC=C[C@@H]2[C@H]1C(=O)N(Cc1ccccc1)[C@H]2c1cccc(Br)c1	none (no result: APJ ag, APJ antag)
O=C1C(Nc2ccccc2)=C(NS(=O)(=O)c2ccccc2)C(=O)c2ccccc21	CCR6 antagonist 50.2
Cc1nn(-c2ccccn2)c2c1C(c1ccccc1Cl)C1=C(N2)c2ccccc2C1=O (centres undefined)	CCR6 antagonist 78.8
Cc1ccc(CN2C(=O)C(Cc3ccccc3)Nc3ncnc(N4CCCCC4)c32)cc1 (centres undefined)	CCR6 antagonist 50.7, CXCR6 inh 41.2!
O=C(Nc1oc2ccccc2c(=O)c1-c1ccc(Br)cc1)c1ccco1	none
CCn1c(SCC(=O)NC2CC2)nnc1-c1csc(C)c1	none
O=c1oc2ccccc2c(N2CCCC2)c1CN1CCCC1	none
